The IC50 is the concentration at which inhibition is half-maximal. A word on the GI50: it is the concentration that inhibits growth by half. A higher GI50 goes with lower sensitivity of the cells.

Converted amounts (≈) assume the structure as drawn.

The text below walks through data of ChEMBL document CHEMBL3804768, “Structure-Activity Relationship Studies of Mitogen Activated Protein Kinase Interacting Kinase (MNK) 1 and 2 and BCR-ABL1 Inhibitors Targeting Chronic Myeloid Leukemic Cells” (J Med Chem, 2016).

Series [1] addresses MAP kinase-interacting serine/threonine-protein kinase 1 (Homo sapiens, UniProt Q9BUB5). Briefly: Inhibition of N-terminal GST-tagged MNK1 kinase domain (37 to 341 residues) (unknown origin) expressed in Escherichia coli BL21(DE3) cells using JH3 peptide substrate preincubated for 10 mins followed by substrate addition measured after 60 mins by mobility shift assay.
Series [2] concerns the target MAP kinase-interacting serine/threonine-protein kinase 2 (Homo sapiens, UniProt Q9HBH9). Briefly: Inhibition of N-terminal GST-tagged MNK2 kinase domain (72 to 385 residues) (unknown origin) expressed in Escherichia coli BL21(DE3) cells using JH3 peptide substrate preincubated for 10 mins followed by substrate addition measured after 60 mins by mobility shift assay.

Series [3] concerns the target Tyrosine-protein kinase ABL1 (Homo sapiens, UniProt P00519, T315I). Description: Inhibition of full length human recombinant N-terminal His-tagged ABL (2 to 1130 residues) T315I mutant expressed in baculovirus expression system using FL-peptide 2 substrate preincubated for 10 mins followed by substrate addition measured after 60 mins by mobility shift assay. A digest of the protocol:
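Buffer is 100 mM HEPES pH 7.5, 10 mM MgCl2, 0.004% Tween 20, 1 mM DTT, 0.003% Brij L23. Enzyme and compound sit 10 min before ATP/substrate is added. The reaction runs 60 min at room temperature, is stopped with 10 mM EDTA, and is read by mobility shift.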

The subject of series [4] is K562. Description: Antiproliferative activity against human K562 cells over expressing eIF4E after 48 hrs by Cell-Titer-Glo luminescent cell viability assay. It counts as functional. Conditions: K562, 48 h. A digest of the protocol: (§1)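 Cells seeded at 5000 per well in growth medium, exposed to serial doses from 0.003 μM to 50 μM for 48 h at 37 °C, 5% CO2. Viability was read by CellTiter-Glo luminescence and GI50 taken from the dose-response curve. Dose response was run in triplicate and the curve repeated twice. K562 eIF4E-overexpressing cells were cultured in RPMI with 10% FBS.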

For another series, the target named is Bcr/Abl fusion protein (Homo sapiens, UniProt P00519). Briefly: Inhibition of BCR fused full length human recombinant N-terminal His-tagged ABL (2 to 1130 residues) expressed in baculovirus expression system using FL-peptide 2 substrate preincubated for 10 mins followed by substrate addition measured after 60 mins by mobility shift assay.
The target of series [5] is MAP kinase-interacting serine/threonine-protein kinase 1/2 (Homo sapiens, UniProt Q9HBH9+Q9BUB5). Description: Inhibition of MNK1/MNK2 in human HeLa cells assessed as reduction in phosphorylation of eIF4E at Ser209 after 2 hrs by AlphaScreen SureFire assay. It counts as cell-based. The procedure, abridged:
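HeLa cells were grown in DMEM with 10% FBS and penicillin/streptomycin, seeded at 30,000 per well and left 24 h. They were then exposed to serially diluted compound in serum-free DMEM for 2 h at 37 °C and lysed with shaking for 20 min. Phospho-eIF4E Ser209 was read by AlphaScreen SureFire with 2 h acceptor and 2 h donor steps at room temperature. Dose response was run in triplicate.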

Series [6] in a line: Thermodynamic solubility in pH 4 pION buffer at 500 uM incubated for 18 hrs by UV-spectrophotometry. It counts as physicochemical. Particulars: read-out: Therm_solubility.
The target of the next series is Cytochrome P450 3A4 (Homo sapiens, UniProt P08684). Briefly: Inhibition of CYP3A4 (unknown origin). In kind it is ADME.
The nature of series [7]: Permeability of compound by PAMPA. It counts as ADME. Particulars: read-out: permeability.
The target of another series is Cytochrome P450 2D6 (Homo sapiens, UniProt P10635). Briefly: Inhibition of CYP2D6 (unknown origin). In kind it is ADME.
The nature of series [8]: Antiproliferative activity against human BV173 cells after 48 hrs by Cell-Titer-Glo luminescent cell viability assay. In kind it is functional. Particulars: BV-173, 48 h. A digest of the protocol:
as §1

Series [9] in a line: Antiproliferative activity against human KCL22 cells after 48 hrs by Cell-Titer-Glo luminescent cell viability assay. Particulars: KCL-22, 48 h. It counts as functional.
Series [10] relates to K562. Description: Antiproliferative activity against human K562 cells after 48 hrs by Cell-Titer-Glo luminescent cell viability assay. Conditions: K562, 48 h. In kind it is functional. The procedure, abridged: as §1
For series [11], the system named is K562. Description: Antitumor activity against human K562 cells over expressing eIF4E xenografted in NOD-SCID mouse assessed as tumor growth inhibition at 200 mg/kg, po qd administered through oral gavage for 14 days relative to control. It counts as functional. Conditions: 336 h, read-out: TGI. A digest of the protocol:
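Female SCID mice, 7-10 weeks old, received 1 x 10^7 K562 eIF4E-overexpressing cells subcutaneously. At tumor volumes of 75-245 mm³ (w²×l/2) mice were randomized and gavaged once daily for 14 days at 10 mL/kg.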
Background: A xenograft is tissue or cells of one species grown in another, often human tumour cells in immunodeficient mice.

Series [12] is described as follows: Antiproliferative activity against human JURL-MK1 cells after 48 hrs by Cell-Titer-Glo luminescent cell viability assay. It counts as functional. Conditions: JURL-MK1, 48 h.
The nature of series [13]: Antiproliferative activity against human EM2 cells after 48 hrs by Cell-Titer-Glo luminescent cell viability assay. In kind it is functional. Particulars: EM-2, 48 h. The procedure, abridged:
as §1

Series [14] is described as follows: Thermodynamic solubility in pH 7 pION buffer at 500 uM incubated for 18 hrs by UV-spectrophotometry. In kind it is physicochemical. Particulars: read-out: Therm_solubility.

MAP kinase-interacting serine/threonine-protein kinase 2, sequence (Q9HBH9 whole entry, the tested form may be a part): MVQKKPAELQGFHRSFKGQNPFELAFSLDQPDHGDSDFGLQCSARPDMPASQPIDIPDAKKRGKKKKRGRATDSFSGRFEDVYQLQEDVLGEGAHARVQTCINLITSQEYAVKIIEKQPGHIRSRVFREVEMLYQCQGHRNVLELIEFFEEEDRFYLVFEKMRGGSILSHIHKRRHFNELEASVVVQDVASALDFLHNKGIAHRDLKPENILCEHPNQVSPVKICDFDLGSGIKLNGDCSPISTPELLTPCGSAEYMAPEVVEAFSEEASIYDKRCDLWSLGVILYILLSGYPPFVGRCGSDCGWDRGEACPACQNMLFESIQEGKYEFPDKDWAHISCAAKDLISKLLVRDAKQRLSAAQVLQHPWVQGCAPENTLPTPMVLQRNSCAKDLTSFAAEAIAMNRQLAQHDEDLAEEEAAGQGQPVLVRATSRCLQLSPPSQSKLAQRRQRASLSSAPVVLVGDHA
MAP kinase-interacting serine/threonine-protein kinase 1, sequence (Q9BUB5 whole entry, the tested form may be a part): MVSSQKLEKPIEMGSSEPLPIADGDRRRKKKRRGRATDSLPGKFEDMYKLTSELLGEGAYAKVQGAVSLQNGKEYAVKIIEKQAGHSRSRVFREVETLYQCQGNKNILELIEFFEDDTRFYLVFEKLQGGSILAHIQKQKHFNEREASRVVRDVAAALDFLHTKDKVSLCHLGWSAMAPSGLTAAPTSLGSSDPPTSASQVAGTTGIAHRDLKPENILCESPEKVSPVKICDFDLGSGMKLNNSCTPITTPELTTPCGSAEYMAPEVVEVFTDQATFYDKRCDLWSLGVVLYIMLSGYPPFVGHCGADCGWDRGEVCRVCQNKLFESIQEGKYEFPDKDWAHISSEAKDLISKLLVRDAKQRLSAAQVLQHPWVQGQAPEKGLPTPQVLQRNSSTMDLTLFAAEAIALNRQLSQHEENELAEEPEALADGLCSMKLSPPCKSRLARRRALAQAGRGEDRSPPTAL
Cytochrome P450 2D6, sequence (P10635 whole entry): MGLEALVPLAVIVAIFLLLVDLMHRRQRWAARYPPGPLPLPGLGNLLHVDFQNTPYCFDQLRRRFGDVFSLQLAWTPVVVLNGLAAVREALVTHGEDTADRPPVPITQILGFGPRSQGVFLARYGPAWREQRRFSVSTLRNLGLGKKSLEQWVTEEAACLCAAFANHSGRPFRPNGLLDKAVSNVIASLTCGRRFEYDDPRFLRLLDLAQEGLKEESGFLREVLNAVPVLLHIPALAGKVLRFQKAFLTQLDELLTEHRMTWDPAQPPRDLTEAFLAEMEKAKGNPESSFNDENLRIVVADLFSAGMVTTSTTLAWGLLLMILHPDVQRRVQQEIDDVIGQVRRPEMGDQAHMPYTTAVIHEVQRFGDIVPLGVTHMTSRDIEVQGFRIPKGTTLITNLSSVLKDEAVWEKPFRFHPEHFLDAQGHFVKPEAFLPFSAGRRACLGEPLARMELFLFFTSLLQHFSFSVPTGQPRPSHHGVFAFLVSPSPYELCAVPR
Cytochrome P450 3A4, sequence (P08684 whole entry): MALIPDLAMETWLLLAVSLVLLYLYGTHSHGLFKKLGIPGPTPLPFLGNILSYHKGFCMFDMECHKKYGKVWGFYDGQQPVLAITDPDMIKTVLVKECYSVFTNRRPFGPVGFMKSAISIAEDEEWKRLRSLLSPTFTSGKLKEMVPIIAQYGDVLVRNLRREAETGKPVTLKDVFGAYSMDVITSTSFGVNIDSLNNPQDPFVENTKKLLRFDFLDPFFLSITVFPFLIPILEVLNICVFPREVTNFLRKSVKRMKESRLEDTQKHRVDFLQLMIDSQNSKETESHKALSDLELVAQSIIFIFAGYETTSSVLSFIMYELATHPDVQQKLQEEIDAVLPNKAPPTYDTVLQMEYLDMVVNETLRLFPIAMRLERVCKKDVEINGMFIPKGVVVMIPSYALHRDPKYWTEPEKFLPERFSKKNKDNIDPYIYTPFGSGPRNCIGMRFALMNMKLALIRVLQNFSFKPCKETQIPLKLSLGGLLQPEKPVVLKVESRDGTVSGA

For the compound `CCN1CCN(Cc2ccc(NC(=O)COc3ccc(-c4ccc(NC(C)=O)nc4)cc3)cc2C(F)(F)F)CC1`, the 50% inhibitory concentration (IC50) is 5680 nM in series [1]; 33 nM in [2]; 170 nM in series [3]; 390 nM on Bcr/Abl fusion protein; 680 nM in series [5]. Further, the GI50 in the series on K562 [4] is 100 nM.
Take `CCC1CCN(Cc2ccc(NC(=O)COc3ccc(-c4cccnc4)cc3)cc2C(F)(F)F)CC1`: the figures for the IC50 (in series [1]; in series [2]; on Bcr/Abl fusion protein) were 4510 nM, 82 nM and over 10000 nM, respectively.
The like results for `CCN1CCN(Cc2ccc(NC(=O)Cc3ccc(Oc4ccnc(NC)c4)cc3)cc2C(F)(F)F)CC1` were, in that order, 370 nM, 8 nM and 580 nM.
The like results for `CCN1CCN(Cc2ccc(NC(=O)C(C)Oc3ccc(-c4cccnc4)cc3)cc2C(F)(F)F)CC1` (configuration not stated) were, in that order, over 10000 nM, over 10000 nM and over 10000 nM.
Taken in the same sequence, the figures for `CCN1CCN(Cc2ccc(CC(=O)Nc3ccc(Oc4cc(NC)ncn4)cc3)cc2C(F)(F)F)CC1` were over 10000 nM, 760 nM and over 10000 nM.
For `CC(=O)Nc1ccc(-c2ccc(NCC(=O)Nc3ccc(CN4CCNCC4)c(C(F)(F)F)c3)cc2)cn1`, the IC50 in series [1] was 3920 nM; in series [2] it was 32 nM; in series [3] it was 240 nM; on Cytochrome P450 3A4, 2400 nM; at Bcr/Abl fusion protein, 880 nM; in series [5], 200 nM. Further, the IC50 against Cytochrome P450 2D6 was over 20000 nM. In addition, the solubility thermodynamic at 18 h, 500 µM in series [6] amounted to 132 µg/mL (≈ 250 µM). Further, the GI50 in the series on K562 [4] was found to be 400 nM. In addition, in [7], the Papp was found to be 1.13 ×10⁻⁶ cm/s.
For `CCN1CCN(Cc2ccc(NC(=O)Cc3ccc(Oc4ccncc4)cc3)cc2C(F)(F)F)CC1`, the values for the IC50 (in series [1]; in series [2]; on Bcr/Abl fusion protein) were 540 nM, 10 nM and 3880 nM, respectively.
The like results for `CCN1CCN(Cc2ccc(NC(=O)COc3ccc(-c4ccncc4)cc3)cc2C(F)(F)F)CC1` were, in that order, over 10000 nM, 1910 nM and over 10000 nM.
The like results for `CCN1CCN(Cc2ccc(NC(=O)Cc3ccc(Oc4cc(NC)ncn4)cc3)cc2C(F)(F)F)CC1` were, in that order, 3690 nM, 22 nM and over 10000 nM.
The like results for `O=C(COc1ccc(-c2cccnc2)cc1)Nc1ccc(CN2CCNCC2)c(C(F)(F)F)c1` were, in that order, 350 nM, 12 nM and over 10000 nM.
Consider `CCN1CCN(Cc2ccc(NC(=O)COc3ccc(-c4cccnc4)cc3)cc2C2CC2)CC1`, for which the IC50 is over 10000 nM in series [1], 130 nM in series [2] and over 10000 nM on Bcr/Abl fusion protein.
In the case of `CC(C)C(=O)Nc1ccc(-c2ccc(NCC(=O)Nc3ccc(CN4CCNCC4)c(C(F)(F)F)c3)cc2)cn1`, the IC50 in series [1] was 7700 nM; in series [2], 130 nM; in [3], over 10000 nM; on Bcr/Abl fusion protein, over 10000 nM; in series [5] it was 860 nM. This compound also yielded a GI50 in the series on K562 [4] of 3300 nM.
`CCN1CCN(Cc2ccc(NC(=O)COc3ccc(-c4ccccn4)cc3)cc2C(F)(F)F)CC1`: the IC50 (in [1]; in series [2]; on Bcr/Abl fusion protein) was over 10000 nM in each case.
In the case of `CCN1CCN(Cc2ccc(NC(=O)COc3ccc(-c4cccnc4)cc3)cc2C(F)(F)F)CC1`, the IC50 was 570 nM in series [1], 14 nM in [2], over 10000 nM on Bcr/Abl fusion protein and 98 nM in series [5]. In addition, the GI50 in the series on K562 [4] was over 10000 nM.
As to `Cc1ccc(NC(=O)c2ccc(CN3CCN(C)CC3)cc2)cc1Nc1nccc(-c2cccnc2)n1` [IMATINIB], the GI50 in series [8] was 100 nM; in series [9], 430 nM; in the series on K562 [10] it was 200 nM; in series [12], 60 nM; in series [13], 260 nM. Further, in the series with K562 [11], the inhibition in vivo at 200 mg/kg came out at 57%.
Consider `CCN1CCN(Cc2ccc(NC(=O)COc3ccc(-c4ccc(C(=O)NC)nc4)cc3)cc2C(F)(F)F)CC1`, for which the values for the IC50 (in series [1]; in series [2]; on Bcr/Abl fusion protein) were over 10000 nM, 6860 nM and over 10000 nM, respectively.
Take `CCN1CCC(Cc2ccc(NC(=O)COc3ccc(-c4cccnc4)cc3)cc2C(F)(F)F)CC1`: the IC50 (in series [1]; in [2]; at Bcr/Abl fusion protein) was over 10000 nM throughout.
For the compound `CCN1CCN(Cc2ccc(NC(=O)CNc3ccc(-c4cccnc4)cc3)cc2C(F)(F)F)CC1`, the IC50 was 350 nM in [1], 11 nM in series [2] and over 10000 nM on Bcr/Abl fusion protein.
Take `CCN1CCN(Cc2ccc(NC(=O)CNc3ccc(-c4ccc(NC(C)=O)nc4)cc3)cc2C(F)(F)F)CC1`: the IC50 in series [1] was 5980 nM; in [2], 44 nM; in [3], 90 nM; against Cytochrome P450 3A4, 3200 nM; on Bcr/Abl fusion protein, 380 nM; in series [5], 320 nM. Moreover, the IC50 at Cytochrome P450 2D6 was over 20000 nM. Halving of growth with K562 [4] (GI50) required 340 nM. The Papp in [7] was determined as 26.2 ×10⁻⁶ cm/s. For the same compound, the solubility thermodynamic at 18 h, 500 µM in [14] turned out to be 0.6 µg/mL (≈ 1.08 µM).
Turning to `O=C(CNc1ccc(-c2ccc(NC(=O)C3CC3)nc2)cc1)Nc1ccc(CN2CCNCC2)c(C(F)(F)F)c1`, the IC50 was determined as 510 nM in series [1]; 8 nM in series [2]; 100 nM in series [3]; 1100 nM against Cytochrome P450 3A4; 210 nM on Bcr/Abl fusion protein; 320 nM in series [5]. This compound also registered an IC50 against Cytochrome P450 2D6 of over 20000 nM. Besides, the solubility thermodynamic at 18 h, 500 µM in [6] turned out to be 109 µg/mL (≈ 197 µM). Further, the GI50 with K562 [4] is 80 nM. In addition, the Papp in series [7] is 5.53 ×10⁻⁶ cm/s.
